Measurements from ChEMBL document CHEMBL3808328, “Caged xanthones: Potent inhibitors of global predominant MRSA USA300” (Bioorg Med Chem Lett, 2016).
In brackets after ≈: the same amount, converted by molar mass. Activity calls are given as the source filed them. The calls are words filed in the database; no cut-off is given here.

Columns and labels:
Staphylococcus aureus [1] = test: Antibacterial activity against methicillin-resistant Staphylococcus aureus USA300 SF8300 assessed as zone of inhibition at 30 ug after 18 hrs by disk diffusion method; assay type: functional; conditions: USA300 SF8300, 18 h, read-out: DIZ
How it was run: (§1)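 Disk diffusion on 6 mm paper disks, with methicillin-susceptible S. aureus ATCC 25923 as the control strain alongside MRSA USA300 SF8300. The read-out is the diameter of the complete inhibition zone, averaged over at least three independent experiments and reported with standard errors. A 6 mm zone means no growth inhibition.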

Staphylococcus aureus [2] = test: Bactericidal activity against methicillin-resistant Staphylococcus aureus USA300 SF8300 after 18 to 20 hrs; assay type: functional
How it was run: (§2)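 Broth microdilution to find MIC and MBC against MRSA USA300 SF8300. Each compound was serially 2-fold diluted starting from its stock concentration.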

Staphylococcus aureus [3] = test: Antibacterial activity against methicillin-susceptible Staphylococcus aureus ATCC 29213 assessed as growth inhibition after 18 to 20 hrs by microdilution assay; assay type: functional
How it was run: (§3)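 Broth microdilution gives both MIC and MBC. Each compound is serially 2-fold diluted starting from its stock concentration.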

Staphylococcus aureus [4] = test: Bactericidal activity against methicillin-susceptible Staphylococcus aureus ATCC 29213 after 18 to 20 hrs; assay type: functional; how it was run: as §3
Staphylococcus aureus [5] = test: Antibacterial activity against methicillin-susceptible Staphylococcus aureus ATCC 25923 assessed as zone of inhibition at 30 ug after 18 hrs by disk diffusion method; assay type: functional; conditions: ATCC 25923, 18 h, read-out: DIZ
How it was run: (§4)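 Disks 6 mm in diameter; a 6 mm zone means no growth inhibition. The diameters of complete-inhibition zones are averaged over at least three independent experiments and reported with standard errors.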

Staphylococcus aureus [6] = test: Antibacterial activity against methicillin-resistant Staphylococcus aureus USA300 SF8300 assessed as growth inhibition after 18 to 20 hrs by microdilution assay; assay type: functional; how it was run: as §2
A549 [7] = test: Cytotoxicity against human A549 cells assessed as reduction in cell viability after 24 to 48 hrs by Presto Blue assay; assay type: cell-based
HEK293 [8] = test: Cytotoxicity against human HEK293 cells assessed as reduction in cell viability after 24 to 48 hrs by […] assay
Staphylococcus aureus [9] = test: Antibacterial activity against methicillin-resistant Staphylococcus aureus USA300 SF8300 assessed as zone of inhibition at 10 ug after 18 hrs by disk diffusion method; assay type: functional; conditions: USA300 SF8300, 18 h, read-out: DIZ; how it was run: as §1
Staphylococcus aureus [10] = test: Antibacterial activity against methicillin-susceptible Staphylococcus aureus ATCC 25923 assessed as zone of inhibition at 10 ug after 18 hrs by disk diffusion method; assay type: functional; conditions: ATCC 25923, 18 h, read-out: DIZ; how it was run: as §4
HEK293 [11] = test: Cytotoxicity against human HEK293 cells assessed as change in cell morphology at 12.5 to 25 uM after 10 mins to 2 hrs by microscopic analysis; assay type: cell-based; conditions: hek293, 25 µM
A549 [12] = test: Cytotoxicity against human A549 cells assessed as change in cell morphology at 12.5 to 25 uM after 10 mins to 2 hrs by microscopic analysis; assay type: cell-based; conditions: a549, 25 µM
Staphylococcus aureus [13] = test: Effect on methicillin-susceptible Staphylococcus aureus RF122 growth at >= MIC after 2 hrs; assay type: organism-based
Staphylococcus aureus [14] = test: Antibacterial activity against methicillin-susceptible Staphylococcus aureus RF122 infected in A549 cells assessed as inhibition of bacterial invasion after 2 hrs
A549 [15] = test: Cytotoxicity against human A549 cells assessed as cells detachment at 50 uM after 10 mins by microscopic analysis; assay type: cell-based; conditions: a549, 10 min
A549 [16] = test: Cytotoxicity against human A549 cells assessed as cells detachment at 12.5 uM after 2 hrs by microscopic analysis; assay type: cell-based; conditions: a549, 2 h
HEK293 [17] = test: Cytotoxicity against human HEK293 cells assessed as cells detachment at 12.5 uM after 2 hrs by microscopic analysis; assay type: cell-based; conditions: hek293, 2 h
Staphylococcus aureus [18] = test: Antibacterial activity against methicillin-susceptible Staphylococcus aureus RF122 infected in A549 cells assessed as inhibition of bacterial invasion at 1.5 uM after 1 hr; assay type: functional, organism-based
How it was run: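 Invasion assay in human epithelial A549 cells infected with S. aureus while the test compound was present. Concentrations were held below those that damage A549 cells. Both non-invading and invading bacteria were then cultured to rule out effects on bacterial growth.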

HEK293 [19] = test: Cytotoxicity against human HEK293 cells assessed as cells detachment at 50 uM after 10 mins by microscopic analysis; assay type: cell-based; conditions: hek293, 10 min
Staphylococcus aureus [20] = test: Antibacterial activity against methicillin-susceptible Staphylococcus aureus ATCC 25923 assessed as zone of inhibition at 1 ug after 18 hrs by disk diffusion method; assay type: functional; conditions: ATCC 25923, 18 h, read-out: DIZ; how it was run: as §1
Staphylococcus aureus [21] = test: Antibacterial activity against methicillin-resistant Staphylococcus aureus USA300 SF8300 assessed as zone of inhibition at 1 ug after 18 hrs by disk diffusion method; assay type: functional; conditions: USA300 SF8300, 18 h, read-out: DIZ; how it was run: as §1

SMILES	zone of inhibition at 30 µg/disc (Staphylococcus aureus [1])	MBC (Staphylococcus aureus [2])	MIC (Staphylococcus aureus [3])	MBC (Staphylococcus aureus [4])	zone of inhibition at 30 µg/disc (Staphylococcus aureus [5])	MIC (Staphylococcus aureus [6])	IC50 (A549 [7])	further results
CC(C)=CCc1c2c(c(O)c3c1O[C@@]14C(=C[C@H]5CC1C(C)(C)O[C@]4(C/C=C(/C)C(=O)N[C@@H](Cc1ccccc1)C(=O)O)C5=O)C3=O)C=CC(C)(C)O2	16.3 mm	25 µM (≈ 17.7 µg/mL)	12.5 µM (≈ 8.85 µg/mL)	12.5 µM (≈ 8.85 µg/mL)	17.1 mm	25 µM (≈ 17.7 µg/mL)	12.2 µM	–
CC(C)=CCc1c2c(c(O)c3c1O[C@@]14C(=C[C@H]5CC1C(C)(C)O[C@]4(C/C=C(\C)CO)C5=O)C3=O)C=CC(C)(C)O2	8.57 mm	–	–	–	7.75 mm	–	2.69 µM	IC50 (HEK293 [8]): 0.98 µM
CC(C)=CCC[C@]1(C)C=Cc2c(O)c3c(c(CC=C(C)C)c2O1)O[C@]12C(=C[C@@H]4C[C@H]1C(C)(C)O[C@@]2(C/C=C(/C)C(=O)O)C4=O)C3=O [GAMBOGIC ACID]	17.3 mm	50 µM (≈ 31.4 µg/mL)	12.5 µM (≈ 7.86 µg/mL)	25 µM (≈ 15.7 µg/mL)	16.6 mm	25 µM (≈ 15.7 µg/mL)	3.4 µM	IC50 (HEK293 [8]): 1.72 µM
CC(C)=CCc1c2c(c(O)c3c1O[C@@]14C(=C[C@H]5CC1C(C)(C)O[C@]4(C/C=C(/C)C(=O)N[C@@H](CO)C(=O)O)C5=O)C3=O)C=CC(C)(C)O2	6.28 mm	–	–	–	6.09 mm	–	–	–
CC1(C)S[C@@H]2[C@H](NC(=O)[C@H](N)c3ccccc3)C(=O)N2[C@H]1C(=O)O [AMPICILLIN]	–	> 100 µM	1.56 µM (≈ 0.545 µg/mL)	1.56 µM (≈ 0.545 µg/mL)	–	> 100 µM	–	zone of inhibition at 10 µg/disc (Staphylococcus aureus [9]): 6 mm; zone of inhibition at 10 µg/disc (Staphylococcus aureus [10]): 17 mm
CC(C)=CCc1c(O)cc(O)c2c1OC13C(=CC4CC1C(C)(C)O[C@]3(CC=C(C)C)C4=O)C2=O	7.97 mm	> 400 µM	200 µM (≈ 92.9 µg/mL)	200 µM (≈ 92.9 µg/mL)	7.86 mm	> 400 µM	–	–
CC(C)=CCc1c2c(c(O)c3c1O[C@@]14C(=C[C@H]5CC1C(C)(C)O[C@]4(C/C=C(/C)C(=O)N[C@@H](CCC(=O)NC(c1ccccc1)(c1ccccc1)c1ccccc1)C(=O)O)C5=O)C3=O)C=CC(C)(C)O2	8.21 mm	–	–	–	6.89 mm	–	–	–
CC(C)=CCc1c(O)cc(O)c2c1OC13C(=CC4(C/C=C/C(C)C)CC1C(C)(C)O[C@]3(CC=C(C)C)C4=O)C2=O	6 mm	–	–	–	6 mm	–	–	–
CC(C)=CCc1c2c(c(O)c3c1O[C@@]14C(=C[C@H]5CC1C(C)(C)O[C@]4(C/C=C(/C)C(=O)N[C@@H](CCC(=O)OCc1ccccc1)C(=O)O)C5=O)C3=O)C=CC(C)(C)O2	–	–	–	–	6.53 mm	–	–	–
CC(C)=CCc1c2c(c(O)c3c1O[C@@]14C(=C[C@H]5CC1C(C)(C)O[C@]4(C/C=C(/C)C(=O)N[C@H](C(=O)O)C(C)C)C5=O)C3=O)C=CC(C)(C)O2	22.2 mm	25 µM (≈ 16.5 µg/mL)	12.5 µM (≈ 8.25 µg/mL)	12.5 µM (≈ 8.25 µg/mL)	20 mm	25 µM (≈ 16.5 µg/mL)	29.8 µM	Activity (HEK293 [11]): Non-toxic; Activity (A549 [12]): Non-toxic; Activity (Staphylococcus aureus [13]): Non-toxic; IC50 (HEK293 [8]): 21.8 µM; inhibition (Staphylococcus aureus [14]): Dose-dependent effect
CC(C)=CCc1c2c(c(O)c3c1O[C@@]14C(=C[C@H]5CC1C(C)(C)O[C@]4(C/C=C(/C)C(=O)N[C@@H](CCC(=O)O)C(=O)O)C5=O)C3=O)C=CC(C)(C)O2	6 mm	–	–	–	6 mm	–	–	–
CSCC[C@H](NC(=O)/C(C)=C\C[C@]12OC(C)(C)C3C[C@H](C=C4C(=O)c5c(O)c6c(c(CC=C(C)C)c5O[C@@]431)OC(C)(C)C=C6)C2=O)C(=O)O	9.53 mm	–	–	–	7.09 mm	–	–	–
CC(C)=CCC/C(C)=C/Cc1c(O)c(CC=C(C)C)c2c(c1O)C(=O)C1=C[C@H]3CC4C(C)(C)O[C@](CC=C(C)C)(C3=O)[C@]14O2	6 mm	–	–	–	6 mm	–	–	–
CC(C)=CCc1c2c(c(O)c3c1O[C@@]14C(=C[C@H]5CC1C(C)(C)O[C@]4(C/C=C(/C)C(=O)O)C5=O)C3=O)C=CC(C)(C)O2	19.5 mm	25 µM (≈ 14 µg/mL)	12.5 µM (≈ 7.01 µg/mL)	12.5 µM (≈ 7.01 µg/mL)	19.2 mm	12.5 µM (≈ 7.01 µg/mL)	3.5 µM	Activity (A549 [15]): Toxic; Activity (A549 [16]): Toxic; Activity (HEK293 [17]): Toxic; inhibition (Staphylococcus aureus [18]): inactive; Activity (HEK293 [19]): Toxic; IC50 (HEK293 [8]): 2.33 µM
CC(C)=CCc1c2c(c(O)c3c1O[C@@]14C(C[C@H]5CC1C(C)(C)O[C@]4(C/C=C(\C)C=O)C5=O)C3=O)C=CC(C)(C)O2 (stereo partly specified)	6 mm	–	–	–	6 mm	–	–	–
CC(C)=CCc1c2c(c(O)c3c1O[C@@]14C(=C[C@H]5CC1C(C)(C)O[C@]4(CC=C(C)C)C5=O)C3=O)C=CC(C)(C)O2	6 mm	–	–	–	6 mm	–	1.42 µM	IC50 (HEK293 [8]): 0.81 µM
Cc1onc(-c2ccccc2)c1C(=O)N[C@@H]1C(=O)N2[C@@H]1SC(C)(C)[C@@H]2C(=O)O [OXACILLIN]	–	> 19.9 µM	0.62 µM (≈ 0.249 µg/mL)	1.25 µM (≈ 0.502 µg/mL)	–	> 19.9 µM	–	zone of inhibition at 1 µg/disc (Staphylococcus aureus [20]): 28.9 mm; zone of inhibition at 1 µg/disc (Staphylococcus aureus [21]): 6 mm
CC[C@H](C)[C@H](NC(=O)/C(C)=C\C[C@]12OC(C)(C)C3C[C@H](C=C4C(=O)c5c(O)c6c(c(CC=C(C)C)c5O[C@@]431)OC(C)(C)C=C6)C2=O)C(=O)O	19.4 mm	50 µM (≈ 33.7 µg/mL)	25 µM (≈ 16.8 µg/mL)	25 µM (≈ 16.8 µg/mL)	15.9 mm	25 µM (≈ 16.8 µg/mL)	24.5 µM	–
CC(C)=CCc1c2c(c(O)c3c1O[C@@]14C(=C[C@H]5CC1C(C)(C)O[C@]4(C/C=C(/C)C(=O)N[C@@H](CCC(N)=O)C(=O)O)C5=O)C3=O)C=CC(C)(C)O2	9.09 mm	–	–	–	7.5 mm	–	–	–
CC(C)=CCc1c2c(c(O)c3c1O[C@@]14C(=C[C@H]5CC1C(C)(C)O[C@]4(C/C=C(/C)C(=O)N[C@@H](CC(C)C)C(=O)O)C5=O)C3=O)C=CC(C)(C)O2	18.3 mm	50 µM (≈ 33.7 µg/mL)	25 µM (≈ 16.8 µg/mL)	25 µM (≈ 16.8 µg/mL)	16.5 mm	25 µM (≈ 16.8 µg/mL)	15.5 µM	–
COC(=O)/C(C)=C\C[C@]12OC(C)(C)C3C[C@H](C=C4C(=O)c5c(O)c6c(c(CC=C(C)C)c5O[C@@]431)OC(C)(C)C=C6)C2=O	6 mm	–	–	–	6 mm	–	–	–
CC(C)=CCc1c2c(c(O)c3c1O[C@@]14C(=C[C@H]5CC1C(C)(C)O[C@]4(C/C=C(/C)C(=O)N1CCC[C@H]1C(=O)O)C5=O)C3=O)C=CC(C)(C)O2	15.9 mm	> 100 µM	50 µM (≈ 32.9 µg/mL)	100 µM (≈ 65.8 µg/mL)	13.1 mm	100 µM (≈ 65.8 µg/mL)	21.1 µM	–
